Test results: ChEMBL document CHEMBL4382246, “Synthesis, biological evaluation, and molecular docking investigation of 3-amidoindoles as potent tubulin polymerization inhibitors” (Eur J Med Chem, 2019)

Each compound was assayed on MDA-MB-468 (assay: Cytotoxicity against human MDA-MB-468 cells after 72 hrs by MTT assay). Details: MDA-MB-468, 72 h.
Format: functional, cell-based
Summary of the method: (§1)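 Lines kept in RPMI-1640 with 10% FBS. Cells were seeded at 2×10³ per well and allowed to attach for 24 h at 37 °C. Medium was then replaced with medium holding serial dilutions from 100 mM DMSO stocks, with 0.1% DMSO as negative control, for 72 h at 37 °C. […] IC50 was fitted from the concentration series as the mean ± SD of three independent experiments run in duplicate.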

Compared with COc1cccc(C(=O)c2[nH]c3cc(Cl)ccc3c2NC(=O)c2cc(OC)c(OC)c(OC)c2)c1, COc1cc(C(=O)Nc2c(C(=O)c3ccccc3)[nH]c3cc(Cl)ccc23)cc(OC)c1OC is lower in IC50: > 100 µM for the first, 11 µM for the second. The second is the more potent here.

COc1cc(C(=O)Nc2c(C(=O)c3cccs3)[nH]c3ccccc23)cc(OC)c1OC and COc1cc(C(=O)Nc2c(C(=O)c3cccs3)[nH]c3cc(C)ccc23)cc(OC)c1OC cannot be ordered by IC50: > 100 µM for the first, > 100 µM for the second.

Going from COc1cc(C(=O)Nc2c(C(=O)c3ccc(-c4ccccc4)cc3)[nH]c3ccccc23)cc(OC)c1OC to COc1cc(C(=O)Nc2c(C(=O)c3ccc(C)cc3)[nH]c3ccccc23)cc(OC)c1OC, the IC50 falls from > 100 µM to 14.5 µM.

For COc1cc(C(=O)Nc2c(C(=O)c3ccccc3)[nH]c3cc(C)ccc23)cc(OC)c1OC, the IC50 was > 100 µM.

The compounds below were run on T47D (assay: Cytotoxicity against human T47D cells after 72 hrs by MTT assay). Details: not given.
Format: functional, cell-based
Summary of the method: as §1

COc1cccc(C(=O)c2[nH]c3cc(Cl)ccc3c2NC(=O)c2cc(OC)c(OC)c(OC)c2)c1 and COc1cc(C(=O)Nc2c(C(=O)c3ccccc3)[nH]c3cc(Cl)ccc23)cc(OC)c1OC are within 1.5-fold of each other in IC50: 52.4 µM for the first, 45.5 µM for the second.

COc1cc(C(=O)Nc2c(C(=O)c3cccs3)[nH]c3ccccc23)cc(OC)c1OC and COc1cc(C(=O)Nc2c(C(=O)c3cccs3)[nH]c3cc(C)ccc23)cc(OC)c1OC cannot be ordered by IC50: > 100 µM for the first, > 100 µM for the second.

First: COc1cc(C(=O)Nc2c(C(=O)c3ccc(-c4ccccc4)cc3)[nH]c3ccccc23)cc(OC)c1OC
Second: COc1cc(C(=O)Nc2c(C(=O)c3ccc(C)cc3)[nH]c3ccccc23)cc(OC)c1OC
The IC50 of the first is higher: > 100 µM for the first, 20.1 µM for the second.

With COc1cc(C(=O)Nc2c(C(=O)c3ccccc3)[nH]c3cc(C)ccc23)cc(OC)c1OC the IC50 was > 100 µM.

Each compound was assayed on BT-549 (assay: Cytotoxicity against human BT549 cells after 72 hrs by MTT assay). Details: BT-549, 72 h.
Format: functional, cell-based
Summary of the method: as §1

Compared with COc1cccc(C(=O)c2[nH]c3cc(Cl)ccc3c2NC(=O)c2cc(OC)c(OC)c(OC)c2)c1, COc1cc(C(=O)Nc2c(C(=O)c3ccccc3)[nH]c3cc(Cl)ccc23)cc(OC)c1OC is lower in IC50: > 100 µM for the first, 26.9 µM for the second.

COc1cc(C(=O)Nc2c(C(=O)c3cccs3)[nH]c3ccccc23)cc(OC)c1OC and COc1cc(C(=O)Nc2c(C(=O)c3cccs3)[nH]c3cc(C)ccc23)cc(OC)c1OC cannot be ordered by IC50: > 100 µM for the first, > 100 µM for the second.

First: COc1cc(C(=O)Nc2c(C(=O)c3ccc(-c4ccccc4)cc3)[nH]c3ccccc23)cc(OC)c1OC
Second: COc1cc(C(=O)Nc2c(C(=O)c3ccc(C)cc3)[nH]c3ccccc23)cc(OC)c1OC
The IC50 of the first is higher: > 100 µM for the first, 17.1 µM for the second. The second is the more potent here.

For COc1cc(C(=O)Nc2c(C(=O)c3ccccc3)[nH]c3cc(C)ccc23)cc(OC)c1OC, the IC50 was 42.3 µM.

The compounds below were run against Tubulin (Sus scrofa) (UniProt P02554+P02550) (assay: Inhibition of pig brain tubulin polymerization at 10 uM by spectrophotometric analysis relative to control). Details: not given.
Summary of the method: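 Tubulin polymerization inhibition was measured with compounds at a final concentration of 10 µM.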

Sequence of Tubulin (Sus scrofa) (P02550 whole entry, looked up): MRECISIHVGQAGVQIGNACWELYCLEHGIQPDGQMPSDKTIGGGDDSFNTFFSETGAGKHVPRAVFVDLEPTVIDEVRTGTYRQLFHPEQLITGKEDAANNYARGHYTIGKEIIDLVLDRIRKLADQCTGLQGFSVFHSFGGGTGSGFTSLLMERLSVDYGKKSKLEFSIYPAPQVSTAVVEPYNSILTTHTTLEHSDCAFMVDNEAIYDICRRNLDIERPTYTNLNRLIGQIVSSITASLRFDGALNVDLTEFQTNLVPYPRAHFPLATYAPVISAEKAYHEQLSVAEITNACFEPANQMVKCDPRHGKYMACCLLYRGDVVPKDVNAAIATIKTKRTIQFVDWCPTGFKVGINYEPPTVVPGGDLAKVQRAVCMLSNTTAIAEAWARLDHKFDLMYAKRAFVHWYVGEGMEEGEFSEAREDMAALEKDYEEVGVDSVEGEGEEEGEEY
Sequence of Tubulin (Sus scrofa) (P02554 whole entry, looked up): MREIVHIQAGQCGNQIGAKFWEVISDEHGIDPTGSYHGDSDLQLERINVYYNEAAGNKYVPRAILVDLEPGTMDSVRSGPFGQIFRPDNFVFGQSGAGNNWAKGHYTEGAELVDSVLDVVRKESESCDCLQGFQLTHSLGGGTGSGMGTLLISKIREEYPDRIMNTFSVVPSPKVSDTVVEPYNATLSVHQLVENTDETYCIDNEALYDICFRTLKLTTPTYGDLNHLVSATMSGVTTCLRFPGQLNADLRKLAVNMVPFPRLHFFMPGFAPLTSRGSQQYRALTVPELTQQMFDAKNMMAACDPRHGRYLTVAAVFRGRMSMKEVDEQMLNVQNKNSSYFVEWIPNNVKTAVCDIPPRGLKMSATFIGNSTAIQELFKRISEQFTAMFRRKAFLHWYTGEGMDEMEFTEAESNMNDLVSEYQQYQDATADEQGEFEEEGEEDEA

COc1cc(C(=O)Nc2c(C(=O)c3ccccc3)[nH]c3cc(Cl)ccc23)cc(OC)c1OC was tested, and the inhibition was 41%.

Each compound was assayed on MCF7 (assay: Cytotoxicity against human MCF7 cells after 72 hrs by MTT assay). Details: MCF7, 72 h.
Format: functional, cell-based
Summary of the method: as §1

First: COc1cccc(C(=O)c2[nH]c3cc(Cl)ccc3c2NC(=O)c2cc(OC)c(OC)c(OC)c2)c1
Second: COc1cc(C(=O)Nc2c(C(=O)c3ccccc3)[nH]c3cc(Cl)ccc23)cc(OC)c1OC
The IC50 of the first is higher: > 100 µM for the first, 51.8 µM for the second. The second is the more potent here.

COc1cc(C(=O)Nc2c(C(=O)c3cccs3)[nH]c3ccccc23)cc(OC)c1OC and COc1cc(C(=O)Nc2c(C(=O)c3cccs3)[nH]c3cc(C)ccc23)cc(OC)c1OC cannot be ordered by IC50: > 100 µM for the first, > 100 µM for the second.

Going from COc1cc(C(=O)Nc2c(C(=O)c3ccc(-c4ccccc4)cc3)[nH]c3ccccc23)cc(OC)c1OC to COc1cc(C(=O)Nc2c(C(=O)c3ccc(C)cc3)[nH]c3ccccc23)cc(OC)c1OC, the IC50 falls from > 100 µM to 50 µM.

COc1cc(C(=O)Nc2c(C(=O)c3ccccc3)[nH]c3cc(C)ccc23)cc(OC)c1OC gave an IC50 of 32.7 µM.

The compounds below were run on MDA-MB-231 (assay: Cytotoxicity against human MDA-MB-231 cells after 72 hrs by MTT assay). Details: MDA-MB-231, 72 h.
Format: functional, cell-based
Summary of the method: as §1

Compared with COc1cccc(C(=O)c2[nH]c3cc(Cl)ccc3c2NC(=O)c2cc(OC)c(OC)c(OC)c2)c1, COc1cc(C(=O)Nc2c(C(=O)c3ccccc3)[nH]c3cc(Cl)ccc23)cc(OC)c1OC is lower in IC50: > 100 µM for the first, 32.7 µM for the second. The second is the more potent here.

COc1cc(C(=O)Nc2c(C(=O)c3cccs3)[nH]c3ccccc23)cc(OC)c1OC and COc1cc(C(=O)Nc2c(C(=O)c3cccs3)[nH]c3cc(C)ccc23)cc(OC)c1OC cannot be ordered by IC50: > 100 µM for the first, > 100 µM for the second.

Compared with COc1cc(C(=O)Nc2c(C(=O)c3ccc(-c4ccccc4)cc3)[nH]c3ccccc23)cc(OC)c1OC, COc1cc(C(=O)Nc2c(C(=O)c3ccc(C)cc3)[nH]c3ccccc23)cc(OC)c1OC is lower in IC50: > 100 µM for the first, 12.6 µM for the second. The second is the more potent here.

Work on COc1cc(C(=O)Nc2c(C(=O)c3ccccc3)[nH]c3cc(C)ccc23)cc(OC)c1OC yielded an IC50 of 16.6 µM.

The compounds below were run on Hs-578T (assay: Cytotoxicity against human Hs578T cells after 72 hrs by MTT assay). Details: not given.
Format: functional, cell-based
Summary of the method: as §1

COc1cccc(C(=O)c2[nH]c3cc(Cl)ccc3c2NC(=O)c2cc(OC)c(OC)c(OC)c2)c1 and COc1cc(C(=O)Nc2c(C(=O)c3ccccc3)[nH]c3cc(Cl)ccc23)cc(OC)c1OC cannot be ordered by IC50: > 100 µM for the first, > 100 µM for the second.

First: COc1cc(C(=O)Nc2c(C(=O)c3cccs3)[nH]c3ccccc23)cc(OC)c1OC
Second: COc1cc(C(=O)Nc2c(C(=O)c3cccs3)[nH]c3cc(C)ccc23)cc(OC)c1OC
The IC50 of the first is lower: 29.6 µM for the first, > 100 µM for the second. The first is the more potent here.

Compared with COc1cc(C(=O)Nc2c(C(=O)c3ccc(-c4ccccc4)cc3)[nH]c3ccccc23)cc(OC)c1OC, COc1cc(C(=O)Nc2c(C(=O)c3ccc(C)cc3)[nH]c3ccccc23)cc(OC)c1OC is 2.3-fold higher in IC50: 22.2 µM for the first, 50.5 µM for the second. The first is the more potent here.

Work on COc1cc(C(=O)Nc2c(C(=O)c3ccccc3)[nH]c3cc(C)ccc23)cc(OC)c1OC yielded an IC50 of 49.1 µM.
